Assay outcomes from PubChem.
Only some compounds are listed: those with a hit (about 2.1% of all), similar ones and a draw of the others.
SUMO1 PPI mod: modulators of human SUMO1-mediated protein-protein interactions; SUMO1 binding to a labelled peptide, TR-FRET, 1 h; inhibition, % at 20 µM; hit rate 0.33% among 360,000; in the data active = inhibition above about 37%
LMPTP inh: LMPTP (human) inhibition | recombinant LMPTP-A, OMFP fluorogenic substrate, fluorescence intensity | AID 651560 | inhibition, % at 20 µM | hit rate 0.22% among 360,000;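 active = compounds that cut the enzyme signal by at least half of the control window in the single-dose screen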;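 also: plate controls were DMSO wells with enzyme plus substrate for no effect and substrate without enzyme for full effect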
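Test system: LMPTP-A, protein tyrosine phosphatase of low molecular weight; Input: 0.625 nM enzyme; Incubation: 50 min dark incubation at room temperature; Signal: endpoint fluorescence intensity from OMFP dephosphorylation; Read-out basis: % inhibition versus control wells.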
Scp-1 inhibitor: blocks human Scp-1 phosphatase activity; AID 493091; inhibition, % at 20 µM; Recombinant Scp1, phosphopeptide, malachite green phosphate absorbance; hit rate 0.88% among 340,000; Q9GZU7;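 active = inhibition above about 50% at 20 µM, limit read from the data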;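 also: plate controls were DMSO wells with enzyme for no effect and wells lacking enzyme for full effect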
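Material – SCP-1 phosphatase catalytic domain, residues 76-261 · Buffer or medium – Acidic Tris acetate buffer with magnesium and detergent · Also added – Phospho 17-mer peptide substrate · Compound – single 20 µM dose, 1% DMSO · Times – 45 min room-temperature reaction, 5 min colour, 30 min stabiliser · Technique – Phosphate-binding colour reagent, absorbance read at 630 nm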
DNMT1 block: DNMT1 (human) enzyme inhibition; P26358; AID 588458; inhibition (reported as % activation of signal), % at 10 µM; DNMT1 molecular beacon, Hinp1I cleavage, fluorescence; hit rate 0.83% among 360,000; in the data active = inhibition above about 50%
STEP block: STEP (human) phosphatase inhibition | P54829 | recombinant STEP, OMFP fluorogenic substrate, fluorescence | inhibition, % at 20 µM | hit rate 0.25% among 360,000;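 active = inhibition at 20 µM, scaled per plate between control wells, above about 37%, limit read from the data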;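 also: 0% = DMSO with enzyme and substrate and 100% = substrate only without enzyme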
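System: STEP phosphatase, cell-free reaction; Buffer or medium: Bis-Tris pH 6.0 buffer with DTT, detergent; Incubation: 20 min at room temperature, dark; Measured by: fluorescence, 480/540 nm.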
GRK2 aptamer HTS: blocks RNA aptamer binding to human GRK2. bead flow cytometry, FAM-aptamer displacement from GRK2. inhibition of aptamer binding, % at 10 µM. hit rate 0.59% among 330,000;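 active = inhibition of aptamer binding above 40%, roughly 3 SD of noise, on plates passing a quality check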;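 also: median bead fluorescence of bound FAM aptamer so fluorescent compounds give negative values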
Target sequence (P25098 whole entry, looked up): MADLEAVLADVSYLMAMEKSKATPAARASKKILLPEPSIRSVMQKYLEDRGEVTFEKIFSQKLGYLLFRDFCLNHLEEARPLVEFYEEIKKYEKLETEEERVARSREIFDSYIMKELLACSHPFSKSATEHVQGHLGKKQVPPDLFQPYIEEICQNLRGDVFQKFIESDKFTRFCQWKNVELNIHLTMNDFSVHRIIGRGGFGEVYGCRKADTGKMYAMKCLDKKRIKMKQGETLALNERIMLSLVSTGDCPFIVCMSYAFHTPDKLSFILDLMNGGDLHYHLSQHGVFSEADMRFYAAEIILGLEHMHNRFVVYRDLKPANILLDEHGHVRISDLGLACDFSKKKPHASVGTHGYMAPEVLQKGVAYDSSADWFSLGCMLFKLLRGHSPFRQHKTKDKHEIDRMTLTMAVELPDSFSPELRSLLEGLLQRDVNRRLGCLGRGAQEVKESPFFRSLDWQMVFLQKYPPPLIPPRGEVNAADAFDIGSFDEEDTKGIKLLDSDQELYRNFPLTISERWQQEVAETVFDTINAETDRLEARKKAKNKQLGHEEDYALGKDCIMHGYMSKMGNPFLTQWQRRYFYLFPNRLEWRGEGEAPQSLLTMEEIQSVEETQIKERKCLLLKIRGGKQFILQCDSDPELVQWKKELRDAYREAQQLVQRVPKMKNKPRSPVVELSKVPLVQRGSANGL
Scp1 confirm: Scp-1 (human) inhibition, single-dose confirmed. inhibition, % at 20 µM. hit rate 61% among 2,500. AID 540281. recombinant SCP-1 catalytic domain, phosphate release, malachite green absorbance. shares compounds with Scp-1 inhibitor;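 also: plate controls were DMSO with enzyme for no effect and buffer wells lacking enzyme for full effect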
MG interference: colorimetric interference in Scp-1 counter-screen. 2,500 tested, under 10 active. shares compounds with Scp-1 inhibitor. Colorimetric interference counterscreen, malachite green absorbance 630 nm. apparent inhibition (interference), % at 20 µM;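 also: compounds added after enzyme reaction finished so only phosphate colour detection is probed; plate controls were DMSO wells with completed Scp-1 reaction for no effect and substrate wells lacking enzyme for full effect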
Scp-1 Tm shift: binds human Scp-1, shifting its melting temperature; shares compounds with Scp-1 inhibitor; Recombinant SCP1, Sypro Orange thermal shift Tm; thermal shift relative to vanadate control, % at 40 µM; hit rate 25% among 1,500;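 active = substances whose mean melting-temperature shift, as a percentage of the reference inhibitor's shift, reaches about 5.3%, limit read from the data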;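 also: 0% = Tm of DMSO wells and 100% = Tm with sodium orthovanadate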
* hit, by the source's call; . = not tested or not shown.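 The calls were made as follows, unless noted: active = inhibition of at least 30% at 20 µM; inactive = the rest.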

SMILES	SUMO1 PPI mod	LMPTP inh	Scp-1 inhibitor	DNMT1 block	STEP block	GRK2 aptamer HTS	Scp1 confirm	MG interference	others
O=C(COC(=O)c1ccc(S(=O)(=O)N2CCCCC2)cc1)NCc1ccco1	3	-1	54*	14	3	2	73*	-6	Scp-1 Tm shift=3
CCOc1ccc(S(=O)(=O)N(CC)CC(=O)NCc2cccnc2)cc1C	-1	-1	-5	1	-1	2	.	.
Cn1c(SCC(=O)N/N=C/C=C/c2ccco2)nc2ccccc21	-1	28	73*	57*	-1	4	62*	-9	Scp-1 Tm shift=1
Cc1ccc(S(=O)(=O)N2CCCCC2)cc1C(=O)NCc1ccc(S(N)(=O)=O)cc1	3	-2	5	5	-3	1	.	.
O=C(NCc1ccco1)C1CCCN(S(=O)(=O)c2ccc(Br)cc2)C1 (stereo not drawn)	-3	0	-4	0	-2	2	.	.
CC(C)(C)CC(=O)NCCc1csc(-c2ccccc2)n1	-2	0	-4	2	0	3	.	.
NC(=O)COc1ccc(-n2cnnn2)cc1	2	11	68*	26	6	0	52*	-12	Scp-1 Tm shift=-2
C[C@H](CO)N1C[C@H](C)[C@@H](CN(C)Cc2ccc(-c3ccccc3)cc2)Oc2c(NS(=O)(=O)c3ccccc3)cccc2C1=O	1	-1	62*	-8	2	3	-5	-11
CC1CCCCC1NC(=O)CNC(=O)c1ccco1 (stereo not drawn)	6	0	-2	1	-3	0	.	.
Oc1ccc(C[C@@H]2CNCCN2CCc2cc(C(F)(F)F)cc(C(F)(F)F)c2)cc1	-20	-4	6	-2	0	0	.	.
Cc1ccc2sc(=O)[nH]c2c1	-5	-1	-11	-10	-1	0	.	.
CC(=O)Nc1ccccc1C(=O)C(=O)Nc1ccccc1	-1	-1	0	8	-3	4	.	.
COc1ccc(OC)c(NC(=O)CSc2sc3c(O)cc(=O)[nH]c3c2C#N)c1	12	44	70*	16	13	5	55*	-12	Scp-1 Tm shift=11*
COc1ccc(NC(=O)N(C)C[C@H]2Oc3c(NS(=O)(=O)c4cccs4)cccc3C(=O)N([C@@H](C)CO)C[C@@H]2C)cc1	3	1	-10	5	1	0	.	.
CC(=O)N/C(=C/c1ccc2c(c1)OCO2)C(=O)NCC(=O)O	0	-3	-2	0	0	0	.	.
NS(=O)(=O)c1ccc(CCNC(=O)Cc2ccc(S(=O)(=O)N3CCCC3)s2)cc1	-1	4	76*	10	6	3	74*	-14	Scp-1 Tm shift=0
Cc1ccc(C(=O)Nc2cccc(NC(=O)c3ccc(C)c([N+](=O)[O-])c3)n2)cc1[N+](=O)[O-]	18	36	70*	31	4	0	67*	-10	Scp-1 Tm shift=14*
O=C(c1ccc2oc(Cc3ccc(Cl)cc3)nc2c1)N1CC[C@H](O)C1	-4	0	7	0	-1	1	.	.
O=C(c1ccccc1)N1CCN(C(=S)NCc2ccc3c(c2)OCO3)CC1	-4	0	-6	1	0	0	.	.
CC1(C(=O)Nc2ccc3c(c2)OCO3)CCN1C(=O)CC1CC1 (stereo not drawn)	3	-1	.	2	1	.	.	.
C/C(=N\NC(=O)c1cc(Br)ccc1O)c1cccs1	3	-1	66*	5	5	1	69*	-7	Scp-1 Tm shift=-2
O=S(=O)(c1cccc(COc2ccc(Cl)cc2Cl)c1)N1CCOCC1	5	4	-12	-1	-1	2	.	.
O=C1OC(c2ccc3c(c2)OCO3)=N/C1=C\c1ccc(C(=O)O)cc1	9	-1	88*	25	11	53*	69*	-5	Scp-1 Tm shift=6.3*
Cc1ccc(C(=O)NCC(c2ccc(F)cc2)N2CCOCC2)cc1S(=O)(=O)N1CCOCC1 (stereo not drawn)	-5	-1	4	5	2	.	.	.
N/C(=N/OC(=O)c1cccc([N+](=O)[O-])c1)c1cccc([N+](=O)[O-])c1	-24	0	95*	3	4	3	75*	-22	Scp-1 Tm shift=6.6*
SMILES	SUMO1 PPI mod	LMPTP inh	Scp-1 inhibitor	DNMT1 block	STEP block	GRK2 aptamer HTS	Scp1 confirm	MG interference	others
O=C(N/N=C/C=C\c1ccco1)c1ccccn1	-10	3	52*	21	1	4	39*	-7	Scp-1 Tm shift=5
NC(=O)c1cc([N+](=O)[O-])ccc1NCc1cnccn1	-21	-2	-2	4	0	2	.	.
CC1=CN2C(=N)/C(=C/c3ccco3)C(=O)N=C2S1	-17	1	6	6	-4	7	.	.
COC(=O)Cn1c(=O)c2c(n(Cc3ccccc3)c1=O)N/C(=C/c1ccc(Br)cc1)C2=O	-1	2	107*	-3	14	0	57*	-15	Scp-1 Tm shift=12*
CC(=O)Nc1ccc(O)cc1[N+](=O)[O-]	-14	-2	6	1	-1	0	.	.
Cc1nnc(SCC2=C(C(=O)O)N3C(=O)C(NC(=O)COc4ccccc4)C3SC2)s1 (stereo not drawn)	13	1	68*	9	2	.	53*	-21	Scp-1 Tm shift=4
CCn1c(SCC(=O)OC)nnc1-c1ccncc1	-4	0	12	4	-3	0	.	.
COc1cc(/C=C2\C(=N)N3N=C(S(C)(=O)=O)SC3=NC2=O)ccc1OCCOc1ccc(C)cc1	6	7	67*	-5	9	0	36*	-16	Scp-1 Tm shift=9.7*
COc1ccccc1C(C)NC(=O)c1cc(=O)[nH]c2ccccc12 (stereo not drawn)	0	1	74*	0	-2	1	-2	-8
Cc1cccnc1NC(=O)C1CCC1	4	-1	-6	-3	0	3	.	.
COc1cc(/C=C/c2cccc[n+]2C)ccc1OCC(=O)Nc1ccccc1C	-8	0	52*	1	0	0	-3	-11
c1ccc2nc(-c3ccc4c(c3)OCO4)ccc2c1	1	3	-4	0	2	2	.	.
Cn1cnc(C(=O)N2CCN(c3ccccc3)CC2)c1C(=O)N1CCN(c2ccccc2)CC1	1	-2	96*	8	-1	0	84*	-16	Scp-1 Tm shift=-12
